In the library only some 2% were active in any assay of this set; here they are far more common.
NR2E3 ag-1 = NR2E3 agonists in two-hybrid cells, primary screen, cell-based, luminescence, CHO-S, Gal4-NCOR/VP16-NR2E3. luciferase. inhibition of corepressor binding, % at 3.98 µM. 0.35% of 360,000 active. Photoreceptor-specific nuclear receptor (Homo sapiens), Q9Y5X4. AID 602229, 2012;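 active = inhibition above the mean of all tested compounds plus 3 SD, cut at about 70% in these data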;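 also: 0% = DMSO with NR2E3 transfected cells and 100% = cells lacking NR2E3 construct; higher means lower luciferase signal from less NR2E3 corepressor binding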
Target sequence (Q9Y5X4 whole entry, looked up, the tested form may be a part): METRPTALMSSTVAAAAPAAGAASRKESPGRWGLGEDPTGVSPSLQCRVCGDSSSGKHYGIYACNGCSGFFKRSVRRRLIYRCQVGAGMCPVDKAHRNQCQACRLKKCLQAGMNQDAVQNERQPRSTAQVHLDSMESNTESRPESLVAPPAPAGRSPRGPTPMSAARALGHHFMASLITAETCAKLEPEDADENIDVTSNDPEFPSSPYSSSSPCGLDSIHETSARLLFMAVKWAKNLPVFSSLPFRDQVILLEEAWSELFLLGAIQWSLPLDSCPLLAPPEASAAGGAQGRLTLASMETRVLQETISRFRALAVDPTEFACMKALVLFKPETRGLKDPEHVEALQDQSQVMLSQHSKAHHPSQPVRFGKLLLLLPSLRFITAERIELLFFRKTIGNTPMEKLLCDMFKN
GAA850 FXN act = FXN promoter activators, primary screen, cell-based, luciferase luminescence, HEK293 lucGAA850 | HEK293 lucGAA850 FXN promoter luciferase reporter, 24 h; percent of 10 µM SAHA response | activation, % at 6 µM | 0.56% of 360,000 active | AID 540364, 2011;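 active = activation above the average of all compounds screened plus 3 SD, cutoff fixed separately per campaign, cut at about 7.5% in these data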;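 also: 0% = DMSO wells and 100% = 10 µM SAHA wells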
NR2E3 ag-2 = inhibitors of NR2E3-RetCOR corepressor binding, primary screen, NR2E3 agonist project, biochemical, TR-FRET, GST-NR2E3, biotin-RetCOR. AID 2300, 2010. 0.12% of 320,000 active. Photoreceptor-specific nuclear receptor (Homo sapiens), Q9Y5X4. 1536-well. inhibition of corepressor binding, % at 4.78 µM;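 active = percent inhibition above the cutoff of mean plus 3 SD of all tested compounds, set per screening campaign, cut at about 20% in these data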;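 also: 0% = DMSO wells and 100% = biotin wells as full block of FRET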
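Test system: GST-NR2E3 and biotin-RetCOR proteins | Quantity: 1.35 nM GST-tagged NR2E3 final | Medium: Tris pH 7.5 | Also added: 7 nM biotin-RetCOR | Dosing: Compound at 4.8 µM, single dose | Timing: 5 h at 4 °C | Detection: Time-resolved FRET | Read-out basis: Percent inhibition | Benchmarks: Biotin wells as high control, 0.6% DMSO wells as low control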
Myeloid diff MLP = induction of myeloid progenitor differentiation, primary screen, cell-based, flow cytometry, MLPCN library; ER-HoxA9 myeloid progenitors, lysozyme-GFP differentiation; calls only at 10 µM; 1% of 360,000 active;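 active = normalized GFP-positive differentiation at or above the plate's own cutoff, the solvent-only control mean plus 3 SD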;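 also: cells exposed to compound for four days before flow analysis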
T cell HTS = modulators of CD8 T cell-vesicle binding, primary screen, mouse 2C CD8+ T cells, flow cytometry | 0.068% of 330,000 active | 2C CD8+ T cell-vesicle binding; hits give low values | response (vesicle binding), % at 7 µM;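 active = response, share of CD8 T cells binding vesicles, and their 90th percentile fluorescence all below set limits, cut at about 80% in these data, passing the limit was not always enough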;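 also: values below 100% mean blocked vesicle binding to the CD8+ T cells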
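Assay system: 2C TCR transgenic mouse naive CD8+ T cells, MACS-purified | Read-out: CD8+ gate FL2 mean fluorescence as % of same-row positive control | Signal: High-throughput flow cytometry with anti-B7-1 and anti-CD8 staining | Timing: Binding step 1.5 h, 37 °C, antibody labelling 20 min, ice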
GAA30 counter = GAA30 FXN promoter activators, confirmation, counter-screen for GAA850 frataxin promoter activator project, cell-based, luminescence, HEK293, lucGAA30, triplicate; shares compounds with GAA850 FXN act; HEK293 lucGAA30 FXN promoter luciferase, 24 h; DMSO = 0%, 5 µM ipriflavone = 100%; activation, % at 6 µM; 66% of 1,900 active; AID 588350, 2011;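 active = mean activation above the mean of solvent-only control wells plus 3 SD, cut at about 22% in these data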;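 also: counterscreen of GAA850 promoter hits where activity marks nonselective or luminescence artifacts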
FXN GAA850 conf = FXN GAA850 promoter activators in reporter cells, confirmation, cell-based, luminescence, HEK293 lucGAA850, triplicate. shares compounds with GAA850 FXN act. HEK293 lucGAA850 FXN promoter luciferase reporter, 24 h; 100% = activation by SAHA. activation, % at 6 µM. 86% of 1,900 active. AID 588351, 2011;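 active = mean activation above a set limit taken from the primary screen, cut at about 8% in these data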;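 also: 0% = DMSO wells and 100% = 10 µM SAHA wells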
The depositor's hits bear a star; i = inactive; . = no result given; + = active, no number.

SMILES	NR2E3 ag-1	GAA850 FXN act	NR2E3 ag-2	Myeloid diff MLP	T cell HTS	GAA30 counter	FXN GAA850 conf
Cn1nc(C(C)(C)C)cc1C(=O)N1CCCC(c2cc(C(=O)Nc3ccccc3Cl)no2)C1 (stereo not given)	-13	-1	.	i	.	.	.
Cn1ncc(Cl)c1C(=O)N1CCN(c2ccccc2)CC1	-8	0	4	i	252	.	.
CCOC(=O)C1(C)CCCN(C(=O)c2ccc(OC)c(OC)c2)C1 (stereo not given)	-15	0	.	i	.	.	.
O=C(CCSC1=NCCCN1)c1ccc(F)cc1	-10	0	.	.	.	.	.
O=C(c1ccccc1)N1CCOC(O)(c2ccccc2)C1c1ccccc1 (stereo not given)	-15	1	.	i	.	.	.
C(=N\Nc1ncnc2nc[nH]c12)/c1cccs1	-60	12*	-6	i	493	88*	43*
CC1CCCC(C)N1C(=O)COC(=O)c1ccccc1O (stereo not given)	-36	2	.	i	349	.	.
S=C(NCc1ccccc1)NC1CCCc2ccccc21 (stereo not given)	-16	-1	1	i	170	.	.
CC(=O)N1CN(S(=O)(=O)c2ccc(C)cc2)CC1C (stereo not given)	4	12*	1	i	31	12	4
C[C@H](CO)N1C[C@H](C)[C@H](CN(C)C(=O)c2ccccc2)OCc2ccccc2-c2c(n(C)c3ccccc23)C1=O	-18	8.5*	.	i	.	5	5
Cc1ccsc1/C=N/Nc1ncnc2nc[nH]c12	-67	13*	-7	i	229	129*	48*
CC(C)CC1C(=O)N(Cc2cn(CCC3OCCO3)nn2)CCS(=O)(=O)N1Cc1ccc(-c2cccc(N(C)C)c2)cc1 (stereo not given)	2	-2	.	i	.	.	.
COc1cc(OC)nc(Nc2nc(C(N)CCc3ccccc3)cs2)n1 (stereo not given)	-1	9.0*	.	i	.	21	17*
CCCN1C(=O)/C(=C/c2cc(C)n(C)c2C)SC1=Nc1ccc(OC)cc1	-11	15*	0	i	468	20	12*
Cc1cccc(Nc2nc(-c3cccs3)cs2)n1	-136	7.7*	1	i	380	115*	41*
O=C(Nc1ccccc1N1CCCC1)c1cc(=O)[nH]c2ccccc12	-22	0	.	i	.	.	.
O=[N+]([O-])c1cc2ccccc2c(O)c1O	-11	-1	.	i	.	.	.
Cc1cc2c(SCC(=O)NCC3CCCO3)ncnc2s1 (stereo not given)	17	-2	.	i	.	.	.
O=C(Oc1c(CN2CCOCC2)cc(Cl)c2cccnc12)c1cccs1	-27	-1	0	i	299	.	.
CCCCn1nnc(NC(=O)c2cc3ccccc3o2)n1	-48	8.4*	-1	i	326	82*	26*
CSCC[C@H](NC(=O)[C@@H]1Cc2ccccc2CN1)C(=O)Nc1ccc2c(c1)OCCO2	5	-9	12	i	228	.	.
Cc1ccccc1/C=N/Nc1ncnc2nc[nH]c12	-29	8.4*	-2	i	574	64*	21*
CCCCn1c(N)c(N(CC(C)C)C(=O)C2CCN(S(=O)(=O)c3ccc(C)cc3C)CC2)c(=O)[nH]c1=O	26	-2	1	i	161	.	.
O=C([C@@H]1CCCN1C1=NS(=O)(=O)c2ccccc21)N1CCN(c2ccccc2)CC1	-11	-1	.	i	.	.	.
O=C(N/N=C/c1ccccn1)c1cc(C2CC2)[nH]n1	-39	7.6*	3	i	407	106*	38*
SMILES	NR2E3 ag-1	GAA850 FXN act	NR2E3 ag-2	Myeloid diff MLP	T cell HTS	GAA30 counter	FXN GAA850 conf
COc1ccc(-c2noc(-c3csc([C@@H]4O[C@H](CO)[C@H](O)[C@H](O)[C@H]4O)n3)n2)cc1OC	-13	2	.	i	.	.	.
O=C(Nc1ccccc1O)c1ccc(NC(=O)C2CC2)cc1	-84	11*	0	i	387	128*	64*
COc1ccc(CCN(C)C(=O)c2ccc(S(=O)(=O)Nc3ccccc3C)cc2)cc1OC	.	.	3	.	280	.	.
CCCNC(=O)C1(C)CCCN(C(=O)c2cccc(C(F)(F)F)c2)C1 (stereo not given)	13	0	.	i	.	.	.
O=C(Nc1ccc2c(c1)OCCO2)C1c2ccccc2OCC(=O)N1Cc1ccccc1 (stereo not given)	-8	.	.	i	.	.	.
Cc1ccn(-c2ccc(NC(=O)c3cccs3)cc2)n1	-28	2	2	i	241	.	.
O=C(c1cccc(S(=O)(=O)N2CCc3ccccc32)c1)N1CCN(c2ccccc2)CC1	22	-2	.	i	.	.	.
Cc1cc(Cl)c2oc(C(=O)N(C)C3CCOC3)c(C)c2c1 (stereo not given)	-62	9.8*	-2	i	108	98*	38*
Cc1ccc(NC(=O)NC2CCCCCCC2)cc1C	-47	9.7*	.	i	0	93*	36*
C=C1CCN([C@@H](CC(C)C)C(=O)Nc2ccc(OC)cc2)S(=O)(=O)c2ccccc21	-16	14*	1	i	692	22*	11*
O=C1C2C3C=CC(C4CC34)C2C(=O)N1/N=C/c1ccc(-c2ccc([N+](=O)[O-])cc2)o1 (stereo not given)	-57	2	4	i	150	.	.
CC(C)CN1C(=O)NC2(CCCc3ccccc32)C1=O (stereo not given)	-46	0	0	i	365	.	.
